What was measured:
[1] = Binding affinity to voltage-gated sodium channel in rat brain synaptosomal membranes; assay type: cell membranes
[2] = species on record: Rattus norvegicus; test: Binding affinity to voltage-gated sodium channel in rat brain synaptosomal membranes relative to control; assay type: cell membranes
[3] = target: Sodium channel protein type 2 subunit alpha (Rattus norvegicus, UniProt P04775); test: Inhibition of rat brain voltage-gated sodium channel subunit alpha Nav1.2-mediated current expressed in CHO cells; assay type: cell-based
[4] = Inhibition of voltage-gated sodium channel in rat brain homogenate; assay type: tissue-based
Procedure, shortened: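 Radioligand displacement of [3H]batrachotoxin binding was measured in rat brain homogenates, and IC50 was derived.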

Chain of Sodium channel protein type 2 subunit alpha (P04775 whole entry): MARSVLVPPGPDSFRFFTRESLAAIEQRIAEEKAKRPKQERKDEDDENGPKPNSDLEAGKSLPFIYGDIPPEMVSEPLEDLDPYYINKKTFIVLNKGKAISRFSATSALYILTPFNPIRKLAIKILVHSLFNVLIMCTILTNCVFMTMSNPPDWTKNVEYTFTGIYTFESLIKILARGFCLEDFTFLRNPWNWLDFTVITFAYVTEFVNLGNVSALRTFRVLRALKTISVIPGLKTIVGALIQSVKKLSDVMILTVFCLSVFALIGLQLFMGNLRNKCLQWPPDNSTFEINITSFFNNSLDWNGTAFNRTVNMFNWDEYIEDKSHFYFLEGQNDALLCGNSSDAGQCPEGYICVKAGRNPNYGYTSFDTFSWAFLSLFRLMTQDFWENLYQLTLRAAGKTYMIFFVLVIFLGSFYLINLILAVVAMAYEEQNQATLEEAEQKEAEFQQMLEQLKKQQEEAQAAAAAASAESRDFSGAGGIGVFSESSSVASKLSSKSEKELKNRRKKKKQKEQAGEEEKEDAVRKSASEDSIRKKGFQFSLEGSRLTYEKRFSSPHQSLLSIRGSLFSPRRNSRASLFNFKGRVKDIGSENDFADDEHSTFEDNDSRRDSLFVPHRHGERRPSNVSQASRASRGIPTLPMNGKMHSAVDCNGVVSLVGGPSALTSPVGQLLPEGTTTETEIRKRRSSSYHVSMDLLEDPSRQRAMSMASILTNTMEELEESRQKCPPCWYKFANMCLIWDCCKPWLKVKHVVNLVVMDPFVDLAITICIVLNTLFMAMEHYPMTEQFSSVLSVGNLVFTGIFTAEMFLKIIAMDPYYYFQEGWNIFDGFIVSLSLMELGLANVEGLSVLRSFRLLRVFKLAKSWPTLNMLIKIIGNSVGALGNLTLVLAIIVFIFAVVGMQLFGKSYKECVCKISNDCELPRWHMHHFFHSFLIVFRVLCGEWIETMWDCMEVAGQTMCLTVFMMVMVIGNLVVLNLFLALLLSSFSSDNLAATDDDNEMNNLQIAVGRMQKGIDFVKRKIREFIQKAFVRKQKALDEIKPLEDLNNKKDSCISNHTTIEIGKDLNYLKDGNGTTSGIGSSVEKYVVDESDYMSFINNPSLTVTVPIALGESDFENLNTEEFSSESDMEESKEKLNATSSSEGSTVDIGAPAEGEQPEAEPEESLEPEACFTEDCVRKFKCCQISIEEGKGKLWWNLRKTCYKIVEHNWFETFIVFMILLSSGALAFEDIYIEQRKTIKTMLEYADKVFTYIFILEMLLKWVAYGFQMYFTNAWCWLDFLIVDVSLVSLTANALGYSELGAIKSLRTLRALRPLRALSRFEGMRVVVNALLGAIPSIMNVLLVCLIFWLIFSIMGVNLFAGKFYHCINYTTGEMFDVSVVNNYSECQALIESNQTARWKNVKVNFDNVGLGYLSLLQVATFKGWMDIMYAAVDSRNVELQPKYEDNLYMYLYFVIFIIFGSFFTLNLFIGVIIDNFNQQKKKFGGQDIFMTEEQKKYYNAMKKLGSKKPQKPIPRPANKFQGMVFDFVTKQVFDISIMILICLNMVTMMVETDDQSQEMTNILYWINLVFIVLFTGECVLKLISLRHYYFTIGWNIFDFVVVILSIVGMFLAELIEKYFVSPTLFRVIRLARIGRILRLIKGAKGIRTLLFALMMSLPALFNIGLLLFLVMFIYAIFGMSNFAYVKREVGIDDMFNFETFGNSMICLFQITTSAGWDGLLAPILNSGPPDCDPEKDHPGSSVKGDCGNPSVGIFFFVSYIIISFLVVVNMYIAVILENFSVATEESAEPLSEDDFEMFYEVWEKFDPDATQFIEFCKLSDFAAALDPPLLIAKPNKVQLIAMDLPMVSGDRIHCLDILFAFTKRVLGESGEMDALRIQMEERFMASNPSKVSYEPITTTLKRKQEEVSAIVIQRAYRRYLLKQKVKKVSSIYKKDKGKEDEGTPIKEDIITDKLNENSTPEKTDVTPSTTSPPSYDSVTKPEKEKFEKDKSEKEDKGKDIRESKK

CCCCC/N=c1\ccn(Cc2ccccc2)c2cc(Cl)ccc12
Kd [1]: 2.2 nM
Bmax [2]: 5.4 pmol/mg
IC50 [3]: 9 nM
IC50 [4]: 8.1 nM
